Laboratory results reported in ChEMBL document CHEMBL1153955, “Indolylarylsulfones bearing natural and unnatural amino acids. Discovery of potent inhibitors of HIV-1 non-nucleoside wild type and resistant mutant strains reverse transcriptase and coxsackie B4 virus” (J Med Chem, 2009).

Legend:
[1] = biological target: Human immunodeficiency virus type 1 reverse transcriptase (Human immunodeficiency virus 1, UniProt Q72547); test: Inhibition of HIV1 reverse transcriptase p66/p51; settings: read-out: IC50
[2] = biological target: Human immunodeficiency virus type 1 reverse transcriptase (Human immunodeficiency virus 1, UniProt Q72547, K103N); test: Inhibition of HIV1 reverse transcriptase p66/p51 K103N mutant; settings: read-out: IC50
Outline: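 Substrate was 0.5 µg poly(rA)/oligo(dT) 10:1 (0.3 µM 3′-OH ends) with 10 µM [³H]dTTP, at 37 °C. Acid-precipitable radioactivity was counted on GF/C filters after TCA washes.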

[3] = Cytotoxicity against human HEL cells assessed as drug level causing microscopically detectable alteration of normal cell morphology after 3 days; type: cell-based
[4] = tested on: Human alphaherpesvirus 1; test: Antiviral activity against HSV1 KOS in human HEL cells assessed as protection against virus-induced cytopathicity; type: functional, organism-based; settings: Human alphaherpesvirus 1, KOS
[5] = tested on: Human alphaherpesvirus 2; test: Antiviral activity against HSV2 G in human HEL cells assessed as protection against virus-induced cytopathicity; type: functional, organism-based; settings: Human alphaherpesvirus 2, strain G
Outline: (§1)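 Confluent cell monolayers inoculated with 100 CCID₅₀ virus. After 1-2 h adsorption, residual virus removed and cultures incubated with varying compound concentrations. Cytopathicity scored once it reached completion in untreated infected controls. EC₅₀ = dose reducing virus-induced cytopathogenicity by 50%.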

[6] = tested on: Vaccinia virus; test: Antiviral activity against Vaccinia virus Lederle in human HEL cells assessed as protection against virus-induced cytopathicity; type: functional, organism-based; settings: Orthopoxvirus vaccinia
[7] = tested on: Vesicular stomatitis virus; test: Antiviral activity against VSV in human HEL cells assessed as protection against virus-induced cytopathicity; type: functional, organism-based
[8] = Cytotoxicity against feline CRFK cells by MTS assay; type: cell-based, Felis catus; settings: cat
[9] = tested on: Feline coronavirus; test: Antiviral activity against Feline coronavirus in feline […] cells assessed as inhibition of virus-induced cytopathicity; type: functional, organism-based; settings: Alphacoronavirus 1
[10] = tested on: Felid alphaherpesvirus 1; test: Antiviral activity against Feline herpesvirus in feline […] cells assessed as inhibition of virus-induced cytopathicity; type: functional, organism-based
[11] = tested on: Respiratory syncytial virus; test: Antiviral activity against RSV Long in human HeLa cells assessed as protection against virus-induced cytopathicity; type: functional, organism-based; outline: as §1
[12] = Cytotoxicity against human HeLa cells assessed as drug level causing microscopically detectable alteration of normal cell morphology after 3 days; type: cell-based
Outline: (§2)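 Serial compound dilutions added to confluent HeLa or Vero monolayers. MCC = minimum concentration causing microscopically detectable alteration of cell morphology after 3 days of incubation.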

[13] = Cytotoxicity against african green monkey Vero cells assessed as drug level causing microscopically detectable alteration of normal cell morphology after 3 days; type: cell-based; settings: chlorocebus sabaeus; outline: as §2
[14] = tested on: Coxsackievirus B4; test: Antiviral activity against Coxsackievirus B4 in human HeLa cells assessed as protection against virus-induced cytopathicity; type: functional, organism-based; settings: Enterovirus B; outline: as §1
[15] = tested on: Coxsackievirus B4; test: Antiviral activity against Coxsackievirus B4 in african green monkey Vero cells assessed as protection against virus-induced cytopathicity; type: functional, organism-based; settings: Enterovirus B; outline: as §1
[16] = tested on: Human respirovirus 3; test: Antiviral activity against Parainfluenza virus type 3 in african green monkey Vero cells assessed as protection against virus-induced cytopathicity; type: functional, organism-based; settings: Human respirovirus 3, Vero; outline: as §1
[17] = tested on: Sindbis virus; test: Antiviral activity against Sindbis virus in african green monkey Vero cells assessed as protection against virus-induced cytopathicity; type: functional, organism-based; outline: as §1
[18] = tested on: Punta Toro virus; test: Antiviral activity against Punta Toro virus in african green monkey Vero cells assessed as protection against virus-induced cytopathicity; type: functional, organism-based; outline: as §1
[19] = tested on: Human alphaherpesvirus 1; test: Antiviral activity against thymidine kinase deficient and acyclovir resistant HSV1 KOS in human HEL cells assessed as protection against virus-induced cytopathicity; type: functional, organism-based; settings: Human alphaherpesvirus 1, KOS
[20] = Cytotoxicity against MDCK cells assessed as drug level causing microscopically detectable alteration of normal cell morphology; type: cell-based, Canis lupus familiaris; settings: dog
[21] = Cytotoxicity against MDCK cells by MTS assay; type: cell-based, Canis lupus familiaris; settings: dog
[22] = tested on: Influenza A virus; test: Antiviral activity against influenza H1N1 virus in MDCK cells assessed as reduction of virus-induced cytopathicity by visual cytopathic effect scoring method; type: functional, organism-based
[23] = tested on: Influenza A virus; test: Antiviral activity against influenza H1N1 virus in MDCK cells assessed as reduction of virus-induced cytopathicity by MTS method; type: functional, organism-based
[24] = tested on: Influenza A virus H3N2; test: Antiviral activity against influenza H3N2 virus in MDCK cells assessed as reduction of virus-induced cytopathicity by MTS method; type: functional, organism-based
[25] = tested on: Influenza B virus; test: Antiviral activity against influenza B virus in MDCK cells assessed as reduction of virus-induced cytopathicity by visual cytopathic effect scoring method; type: functional, organism-based
[26] = tested on: Influenza B virus; test: Antiviral activity against influenza B virus in MDCK cells assessed as reduction of virus-induced cytopathicity by MTS method; type: functional, organism-based
[27] = tested on: Influenza A virus H3N2; test: Antiviral activity against influenza H3N2 virus in MDCK cells assessed as reduction of virus-induced cytopathicity by visual cytopathic effect scoring method; type: functional, organism-based

Cc1cc(C)cc(S(=O)(=O)c2c(C(=O)N[C@@H](C)C(N)=O)[nH]c3ccc(Cl)cc23)c1
IC50 [1]: 0.026 µM
IC50 [2]: 1.01 µM

Cc1cc(C)cc(S(=O)(=O)c2c(C(=O)N[C@H](C)CC(N)=O)[nH]c3ccc(Cl)cc23)c1
IC50 [1]: 0.147 µM
IC50 [2]: 1.42 µM

Cc1cc(C)cc(S(=O)(=O)c2c(C(=O)N[C@H](C)C(N)=O)[nH]c3ccc(Br)cc23)c1
IC50 [1]: 0.016 µM
IC50 [2]: 0.324 µM

O=c1[nH]c(=O)n([C@H]2C[C@H](O)[C@@H](CO)O2)cc1/C=C/Br [BRIVUDINE]
MCC at 72 h [3]: > 250 µM
EC50 [4]: 0.02 µM
EC50 [5]: 29 µM
EC50 [6]: 4 µM
EC50 [7]: > 250 µM

Cc1cc(C)cc(S(=O)(=O)c2c(C(=O)N[C@@H](C)CC(N)=O)[nH]c3ccc(Cl)cc23)c1
IC50 [1]: 0.315 µM
IC50 [2]: 1.34 µM

Nc1nc2c(ncn2COC(CO)CO)c(=O)[nH]1 [GANCICLOVIR]
MCC at 72 h [3]: > 100 µM
EC50 [5]: 0.2 µM
EC50 [6]: > 100 µM
EC50 [7]: > 100 µM
CC50 [8]: > 100 µM
EC50 [9]: > 100 µM
EC50 [10]: 1.2 µM

NC(=O)c1ncn([C@@H]2O[C@H](CO)[C@@H](O)[C@H]2O)n1 [RIBAVIRIN]
EC50 [11]: 10 µM
MCC at 72 h [12]: > 250 µM
MCC at 72 h [13]: > 250 µM
EC50 [14]: 50 µM
EC50 [15]: ≥ 250 µM
EC50 [16]: > 50 µM
EC50 [17]: 250 µM
EC50 [18]: 50 µM
MCC at 72 h [3]: > 250 µM
EC50 [4]: > 250 µM
EC50 [5]: 250 µM
EC50 [6]: 112 µM
EC50 [7]: 125 µM
EC50 [19]: > 250 µM
MCC [20]: > 100 µM
CC50 [21]: > 100 µM
EC50 [22]: 900 µM
EC50 ([23]; mdck): 8400 µM
EC50 [24]: 8.1 µM
EC50 [25]: 4 µM
EC50 [26]: 4.8 µM

CC(N)C12CC3CC(CC(C3)C1)C2 (centres undefined) [RIMANTADINE]
MCC [20]: > 100 µM
CC50 [21]: > 100 µM
EC50 [22]: 45 µM
EC50 ([23]; Influenza A virus, H1N1, MDCK): 33.2 µM
EC50 [27]: > 100 µM
EC50 [24]: > 100 µM
EC50 [25]: > 100 µM
EC50 [26]: > 100 µM
